Source: ChEMBL document CHEMBL3044699, “Synthesis and herbicidal activity of N-oxide derivatives” (2000)
Calls of active or inactive are those of the source. No cut-off for these calls is given here.

Columns and labels:
Triticum aestivum [1] = test: Stimulation of plant growth parameters in Triticum aestivum (wheat) assessed as increase in length of the first leaf at 50 mol/ha; format: functional, organism-based
In short: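 Pre-emergence greenhouse whole-plant test on T. aestivum L. Seeds were grown in sterilized sand in celled flats, with the medium near neutral pH. Compound was applied in acetone/H₂O, DMSO/H₂O, acetone/DMSO or acetone/DMSO/H₂O/Tween 80 vehicle, at 6.4–19.6 kg/ha by weight. Length of first leaf was compared with untreated control, with a score of 0 marking an increase. Atrazine at 2.5 kg/ha was the positive control. Run in duplicate and analysed by ANOVA.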

Triticum aestivum [2] = test: Stimulation of plant growth parameters in Triticum aestivum (wheat) assessed as increase in aerial weight at 50 mol/ha; format: functional, organism-based
In short: (§1)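 Wheat was grown in sterilized sand flats at near-neutral pH and treated pre-emergence at 6.4–19.6 kg/ha in acetone-, DMSO- or Tween 80-containing vehicles. Length of first leaf, aerial weight and radicular weight were compared with untreated control and scored 4 (100–80% reduction), 3 (79–50%), 2 (49–20%), 1 (19–1%) or 0 (increase). Atrazine 2.5 kg/ha was the positive control. Duplicate runs; ANOVA.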

Triticum aestivum [3] = test: Pre-emergence herbicidal activity against Triticum aestivum (wheat) assessed as germination seeds level at 50 mol/ha relative to untreated control; format: functional
In short: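 Pre-emergence greenhouse assay on T. aestivum sown in sterilized sand in celled flats, with the medium near neutral pH. Compound was applied in acetone/H₂O, DMSO/H₂O, acetone/DMSO or acetone/DMSO/H₂O/Tween 80 at 6.4–19.6 kg/ha. Percentage of germinated seeds was calculated against untreated control. Atrazine (2.5 kg/ha, 12 mol/ha) was the positive control. Run in duplicate; ANOVA.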

Triticum aestivum [4] = test: Stimulation of plant growth parameters in Triticum aestivum (wheat) assessed as increase in radicular weight at 50 mol/ha; format: functional, organism-based; in short: as §1
Triticum aestivum [5] = test: Pre-emergence herbicidal activity against Triticum aestivum (wheat) assessed as reduction in aerial weight at 50 mol/ha relative to untreated control; format: functional; in short: as §1
Triticum aestivum [6] = test: Pre-emergence herbicidal activity against Triticum aestivum (wheat) assessed as reduction in radicular weight at 50 mol/ha relative to untreated control; format: functional; in short: as §1
Triticum aestivum [7] = test: Pre-emergence herbicidal activity against Triticum aestivum (wheat) assessed as reduction in length of the first leaf at 50 mol/ha relative to untreated control; format: functional; in short: as §1
Triticum aestivum [8] = test: Post-emergence herbicidal activity against Triticum aestivum (wheat) at 50 mol/ha measured 10 days post compound application; format: functional, organism-based
In short: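 Post-emergence greenhouse test on T. aestivum, set up identically to the pre-emergence test: sterilized sand flats at near-neutral pH, application at 6.4–19.6 kg/ha in acetone/DMSO/water-based vehicles, and reduction of plant parameters versus untreated control scored on a 0–4 scale. Atrazine 2.5 kg/ha was the positive control. Duplicate; ANOVA.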

| SMILES | Activity (Triticum aestivum [1]) | Activity (Triticum aestivum [2]) | Activity (Triticum aestivum [3]) | Activity (Triticum aestivum [4]) | Activity (Triticum aestivum [5]) | Activity (Triticum aestivum [6]) | Activity (Triticum aestivum [7]) | Activity (Triticum aestivum [8]) |
| --- | --- | --- | --- | --- | --- | --- | --- | --- |
| COC(=O)N/N=C/c1ccc2nonc2c1 | Active | Active | 100% | Active | – | – | – | – |
| [O-][n+]1onc2ccccc21 [BENZO[C][1,2,5]OXADIAZOLE 1-OXIDE] | – | – | 100% | – | inactive | inactive | inactive | inactive |
| COc1ccc(NCc2c(-c3ccccc3)no[n+]2[O-])cc1 | – | – | 100% | – | 1% | 1% | 1% | – |
| COC(=O)N/N=C/c1c(-c2ccccc2)no[n+]1[O-] | – | Active | 100% | – | – | 2% | 2% | – |
| O=C(Nc1ccc(Cl)cc1)c1ccc2c(c1)no[n+]2[O-] | – | – | 96% | – | 3% | 4% | 3% | – |
| Cc1c(/C=N/NC(N)=S)no[n+]1[O-] | – | – | 92% | – | 4% | 4% | – | – |
| [O-][n+]1onc(-c2ccccc2)c1CNc1ccc(Br)cc1 | – | – | 100% | – | 1% | 1% | 2% | – |
| O=Cc1ccc2no[n+]([O-])c2c1 [6-FORMYLBENZO[C][1,2,5]OXADIAZOLE1-OXIDE] | – | – | 100% | Active | 1% | – | 2% | – |
| [O-][n+]1onc(-c2ccccc2)c1CCl | – | – | 100% | – | 1% | 1% | 1% | inactive |
| COC(=O)N/N=C/c1ccc2c(c1)[n+]([O-])c(C)c(C)[n+]2[O-] | Active | Active | 100% | Active | – | – | – | – |
| O=C(NCCc1ccccc1)N/N=C/c1ccc2c(c1)no[n+]2[O-] | – | – | 100% | – | 2% | 2% | 2% | – |
| Cc1c(C=O)no[n+]1[O-] | – | Active | 100% | – | – | 1% | 1% | – |
| [O-][n+]1onc(-c2ccccc2)c1CN1CCN(c2ncccn2)CC1 | – | – | 100% | – | inactive | inactive | inactive | inactive |
| [O-][n+]1onc(-c2ccccc2)c1CNc1ccc(Cl)cc1 | – | – | 100% | – | 1% | 1% | 1% | – |
| Cc1c(/C=N/NC(N)=O)no[n+]1[O-] | – | – | 89% | – | 4% | 3% | – | – |
| COC(=O)N/N=C/c1ccc2c(c1)no[n+]2[O-] | – | – | 75% | – | 1% | 3% | 1% | – |
| O=C(c1ccc2c(c1)no[n+]2[O-])N1CCOCC1 | – | – | 100% | – | 3% | 3% | 3% | – |
| Cc1c(C)[n+]([O-])c2cc(/C=N/NC(=O)NCCc3ccccc3)ccc2[n+]1[O-] | Active | Active | 100% | – | – | 1% | – | – |
| CCCCNC(=O)c1ccc2c(c1)no[n+]2[O-] | – | – | 46% | – | 3% | 3% | 3% | – |
| O=C(O)c1ccc2no[n+]([O-])c2c1 | – | – | 100% | – | 1% | 1% | 1% | inactive |
| COC(=O)N/N=C/c1no[n+]([O-])c1C | – | – | 15% | Active | 3% | – | 3% | – |
| CCCCCCNC(=O)N/N=C/c1no[n+]([O-])c1C | – | – | 95% | – | 4% | 3% | 3% | – |
| COCCNC(=O)c1ccc2c(c1)no[n+]2[O-] | – | – | 100% | – | 1% | 1% | 2% | – |
| O=C1c2ccccc2C(=O)N1Cc1c(-c2ccccc2)no[n+]1[O-] | Active | Active | 100% | – | – | 1% | – | – |
| Cc1ccc2no[n+]([O-])c2c1 [6-METHYLBENZO[C][1,2,5]OXADIAZOLE1-OXIDE] | – | – | 100% | – | 3% | 3% | 3% | – |
| NC(=S)N/N=C/c1c(-c2ccccc2)no[n+]1[O-] | – | Active | 100% | – | – | 3% | 2% | – |
| O=Cc1c(-c2ccccc2)no[n+]1[O-] | – | Active | 100% | – | – | 1% | 1% | – |
